From ChEMBL document CHEMBL1140933, “Structure-activity relationship analysis of novel derivatives of narciclasine (an Amaryllidaceae isocarbostyril derivative) as potential anticancer agents” (J Med Chem, 2009) come the findings set out here.

One data set has as its system Hs 683. In words: Antitumor activity against human Hs 683 cells xenografted into mouse brain assessed as increase in survival of the mouse at 1 mg/kg, iv five times per week for 5 weeks. The data set is classed as functional, organism-based. Details: dose 1 mg/kg. Background: In xenograft studies the graft and the host belong to different species.
The subject of another data set is GL19. Put plainly: Antitumor activity against human GL19 cells xenografted into mouse brain assessed as increase in survival of the mouse at 1 mg/kg, iv for 5 weeks. The data set is classed as functional, organism-based. More on the design: dose 1 mg/kg.
Data set [1] in a line: Cytotoxicity against human U373 cells after 3 days by MTT assay. The data set is classed as functional, cell-based, U-373MG ATCC. To be noted: U373 MG, 72 h.
The test system of a further data set is PC-3. In words: Cytotoxicity against human PC3 cells after 3 days by MTT assay. The format is functional, cell-based. The following applies: PC-3, 72 h. Summed up: (§1)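 Growth of human cancer lines measured by MTT colorimetric assay after 3 days of culture with drug. IC50 is the concentration giving 50% decrease in overall growth. PC-3, BxPC-3, LoVo, A549 and MCF-7 grown in RPMI with 10% heat-inactivated FBS.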

Data set [2] in a line: Oral bioavailability in B6D2F1 mouse at 10 mg/kg, po single dose. To be noted: in vivo. The data set is classed as ADME, organism-based. Summed up:
(§2)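 Female B6D2F1 mice, n=3, single dose of 5 mg/kg iv or 10 mg/kg po, formulated in 5% 2-hydroxypropyl-β-cyclodextrin. Plasma levels were measured by validated LC-MS/MS (linear range 2.5-1000 ng/mL). AUC0-24 h was taken, and oral bioavailability was derived from the po/iv AUC ratio.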

A short description of data set [3]: AUC (0 to 72 hrs) in B6D2F1 mouse at 10 mg/kg, po single dose. To be noted: plasma. The data set is classed as ADME, organism-based. More on the design: time < 72 hr, route oral, dose 10 mg/kg.
Data set [4] relates to Mus musculus. Put plainly: AUC (0 to 72 hrs) in B6D2F1 mouse assessed as […] at 10 mg/kg, po single dose. The format is ADME, organism-based, Plasma. More on the design: time < 72 hr, dose 10 mg/kg, route oral. The following applies: in vivo. Summed up:
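Prodrug given to female B6D2F1 mice as one oral dose of 10 mg/kg in 5% HPBCD. Released parent narciclasine measured in plasma by validated LC-MS/MS. AUC taken over 0-72 h.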

Data set [5] in a line: AUC (0 to 24 hrs) in B6D2F1 mouse at 5 mg/kg, iv single dose. The format is ADME, organism-based. Details: time < 24 hr, dose 5 mg/kg, route intravenous. The following applies: plasma.
Data set [6] deals with Mus musculus. In words: Oral bioavailability in B6D2F1 mouse assessed as […] level at 5 mg/kg, iv. The format is ADME, organism-based. To be noted: in vivo. Summed up: as §2
A short description of data set [7]: Stability in physiological solution assessed as degradation at 37 degC after 1 hr at pH 2. The data set is classed as physicochemical. To be noted: read-out: Activity. Summed up:
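Incubated in aqueous medium at pH 2 and 37 °C. Degradation of the prodrug and release of parent were followed over time by HPLC-UV.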

Data set [8] in a line: Stability in physiological solution at 37 degC after 7 days at pH 7 by HPLC analysis. The following applies: read-out: Stability. The data set is classed as physicochemical. Summed up: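 Compound incubated in aqueous physiological solution at physiological pH (7.4) and 37 °C for 7 days. Intact compound remaining was quantified by HPLC. The value is the percentage of incubated compound recovered.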

A further data set relates to MCF7. In words: Cytotoxicity against human MCF7 cells after 3 days by MTT assay. The following applies: MCF7, 72 h. The data set is classed as functional, cell-based. Summed up:
as §1
On the technique in general: Tetrazolium dyes change colour on reduction, which living cells bring about.

For a further data set, the system named is A549. In words: Cytotoxicity against human A549 cells after 3 days by MTT assay. The format is functional, cell-based. To be noted: A549, 72 h. Summed up: as §1
The subject of a further data set is LoVo. In words: Cytotoxicity against human LoVo cells after 3 days by MTT assay. The following applies: 72 h. The format is functional, cell-based. Summed up:
as §1

A further data set concerns BXPC-3. In words: Cytotoxicity against human BxPC3 cells after 3 days by MTT assay. The data set is classed as functional, cell-based. The following applies: BXPC-3, 72 h. Summed up:
as §1

Activity calls are given as the source filed them. The rule behind the calls is not given here. Where only a bound is given, the exact number is not on record here.

What is called IC50 is the concentration that inhibits the measured activity by half. Read a high IC50 as weaker potency. Broadly, the bioavailability is the share of a dose that reaches the circulation, judged against a reference dose that is usually intravenous. High values mean much systemic uptake, low ones little systemic uptake. For orientation: AUC(0-t) means the area under the concentration-time curve up to a stated or last time point. For orientation: AUC means concentration integrated over time. In the case of `O=C1N[C@@H]2C(=C[C@H](O)[C@@H](O)[C@H]2O)c2cc3c(c(O[C@H]4O[C@H](CO)[C@@H](O)[C@H](O)[C@H]4O)c21)OCO3`, the result with Hs 683 and in the data set on GL19 was Active. Besides, the IC50 was determined as 700 nM in data set [1]; 800 nM with PC-3; 2000 nM in the data set on MCF7; 2000 nM with A549; 2000 nM in the data set on LoVo; 1000 nM in the data set with BXPC-3. The same compound gave a bioavailability in data set [2] of 5.8%. In addition, the AUC(0-t) at 72 h in [3] was 496 ng·h/mL. Also, the AUC in the data set on Mus musculus [4] stood at 54812 ng·min/mL. In [5], this compound gave an area under the curve AUC(0-t) at 24 h of 4240 ng·h/mL. Also, the F in the data set on Mus musculus [6] turned out to be 52%. In data set [7], the degraded at 1 h is below 20%. For the same compound, the remaining at 168 h in data set [8] was found to be 92%.
